Experiments:
[1] = Cytotoxicity against human KB31 cells after 48 hrs by SRB method; type: functional, cell-based; settings: KB 3-1, 48 h
Outline: (§1)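 KB-3-1 and KB-V1 cells grown in DMEM with 2 mM L-glutamine and 10% heat-inactivated FCS at 37 °C, 5% CO2. KB-V1 kept under VLB. 2.5-5.0×10^3 cells/well seeded in 5% FCS medium, attached overnight, then exposed to compound for 48 h. Vehicle was DMSO or MeOH, final <0.5%. Read by SRB: TCA fixation, 0.4% SRB stain, Tris solubilization, absorbance at 570 nm. Mean ± S.D. of two experiments.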

[2] = system: KB-V1; test: Reversal of P-glycoprotein-mediated multidrug resistance assessed as ratio of taxol IC50 for drug-resistant human KB-V1 cells to taxol IC50 for human drug-sensitive KB-3-1 cells at 10 uM after 48 hrs by SRB method; type: cell-based
Outline: (§2)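 KB-3-1 and resistant KB-V1 cells seeded overnight, then treated for 48 h with a concentration range of adriamycin, vinblastine or taxol plus 10 μM modulator. Growth read by SRB at 570 nm and IC50 taken against vehicle controls. Relative resistance = IC50 in KB-V1 / IC50 in KB-3-1.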

[3] = Cytotoxicity against vinblastine resistant human KBV1 cells after 48 hrs by SRB method; type: functional, cell-based; settings: KB-V1, 48 h; outline: as §1
[4] = system: KB-V1; test: Reversal of P-glycoprotein-mediated multidrug resistance assessed as ratio of IC50 for human KB-V1 cells to IC50 for human KB-V1 cells in presence of 100 nM vinblastine; type: cell-based
Outline: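 KB-V1 cells given compound alone or with 100 nM vinblastine for 48 h. Growth read by SRB at 570 nm and IC50 taken against vehicle controls. Enhancement factor = IC50 in KB-V1 without VLB / IC50 with VLB. Mean ± S.D. of two experiments.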

[5] = system: KB-V1; test: Reversal of P-glycoprotein-mediated multidrug resistance assessed as ratio of adriamycin IC50 for drug-resistant human KB-V1 cells to adriamycin IC50 for human drug-sensitive KB-3-1 cells at 10 uM after 48 hrs by SRB method; type: cell-based; outline: as §2
[6] = system: KB-V1; test: Reversal of P-glycoprotein-mediated multidrug resistance assessed as ratio of vinblastine IC50 for drug-resistant human KB-V1 cells to vinblastine IC50 for human drug-sensitive KB-3-1 cells at 10 uM after 48 hrs by SRB method; type: cell-based; outline: as §2
[7] = Cytotoxicity against vinblastine resistant human KBV1 cells after 48 hrs in presence of 100 nM vinblastine by SRB method; type: functional, cell-based; settings: KB-V1, 48 h; outline: as §1

Compound | IC50 [1] [µM] | Ratio IC50 [2] | IC50 [3] [µM] | Ratio IC50 [4] | Ratio IC50 [5] | Ratio IC50 [6] | IC50 [7] [µM]
CC(=O)OC[C@]12[C@@H](OC(=O)c3ccccc3)C[C@@H]3[C@@H](OC(C)=O)[C@]1(OC3(C)C)[C@H](C)C[C@H](OC(=O)c1ccccc1)[C@@H]2OC(C)=O | 27.3 | 3.9 | 28.6 | 57.2 | 1.4 | 2.7 | 0.5
CC(=O)OC[C@@]12[C@@H](OC(C)=O)CC[C@@H](C)[C@]13OC(C)(C)[C@H](C[C@@H]2OC(=O)c1ccccc1)[C@H]3OC(C)=O | 85.3 | 10 | 79.4 | 79.4 | 5.5 | 12.9 | 1
CC(=O)O[C@H]1CC[C@@H](C)[C@]23OC(C)(C)[C@H](C[C@H](OC(=O)c4ccccc4)[C@]12C)[C@H]3OC(=O)c1ccccc1 | 10.5 | – | 12.3 | 6.4 | – | – | 1.9
CC(=O)O[C@H]1C[C@@H](C)[C@]23OC(C)(C)[C@H](C[C@H](OC(=O)c4ccccc4)[C@]2(C)[C@H]1OC(C)=O)[C@H]3OC(C)=O | 41.3 | 3.7 | 34.8 | 87 | 8.3 | 2.3 | 0.4
CC(=O)O[C@H]1C[C@@H](C)[C@]23OC(C)(C)[C@H](C[C@H](OC(=O)c4ccccc4)[C@]2(C)[C@H]1OC(C)=O)[C@H]3OC(=O)c1ccccc1 [ORBICULIN A] | 31.6 | 1.2 | 32 | 80 | 3 | 0.9 | 0.4
CC(=O)O[C@H]1CC[C@@H](C)[C@]23OC(C)(C)[C@H](C[C@H](OC(=O)c4ccccc4)[C@]12C)[C@H]3OC(=O)c1ccco1 [ORBICULIN B] | 268 | – | 246 | 12.5 | – | – | 19.6
CC(=O)O[C@H]1CC[C@@H](C)[C@]23OC(C)(C)[C@H](C[C@H](OC(=O)c4ccco4)[C@]12C)[C@H]3OC(=O)c1ccccc1 [ORBICULIN C] | 8.6 | – | 9.6 | 9.6 | – | – | 1
CC(=O)O[C@H]1CC[C@@H](C)[C@]23OC(C)(C)[C@H](C[C@H](OC(=O)c4ccco4)[C@]12C)[C@H]3OC(=O)c1ccco1 [ORBICULIN D] | 16.8 | – | 17.8 | 14.8 | – | – | 1.2
CC(=O)O[C@H]1C[C@@H](C)[C@]23OC(C)(C)[C@H](C[C@H](OC(=O)c4ccccc4)[C@]2(C)[C@H]1OC(C)=O)[C@H]3OC(=O)c1ccco1 [ORBICULIN E] | 28.3 | 2.6 | 33.1 | 66.2 | 1.8 | 1.6 | 0.5
CC(=O)O[C@H]1[C@@H](OC(=O)c2ccco2)C[C@@H](C)[C@]23OC(C)(C)[C@H](C[C@H](OC(=O)c4ccccc4)[C@]12C)[C@H]3OC(=O)c1ccco1 [ORBICULIN F] | 32.4 | 11 | 39.3 | 35.7 | 4.4 | 8.9 | 1.1
CC(=O)O[C@H]1[C@@H](OC(=O)c2ccccc2)C[C@@H](C)[C@]23OC(C)(C)[C@H](C[C@H](OC(=O)c4ccccc4)[C@]12C)[C@H]3OC(=O)c1ccccc1 [ORBICULIN G] | 26.4 | 143 | 28.6 | 5.9 | 153 | 168 | 4.8

From ChEMBL document CHEMBL1141843, “Sesquiterpene esters from Celastrus orbiculatus and their structure-activity relationship on the modulation of multidrug resistance” (J Nat Prod, 1999)
